This note sets out measurements from ChEMBL document CHEMBL3272087, “Antifertility agents. 12. Structure-activity relationship of 3,4-diphenylchromenes and -chromans” (1976).

SMILES strings stand for the structures. Activity calls are given as the source filed them. No cut-off for these calls is given here.

The subject of assay [1] is Rattus norvegicus. The assay can be described thus: Antifertility activity in po dosed pregnant female albino rat assessed as absence of implantation in both uterine horns on day 10 of pregnancy compound administered for 5 days. It counts as functional. An outline of the steps: (§1)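 Mated rats of proven fertility; day 1 = sperm-positive vaginal smear. Compound macerated with gum acacia, given orally days 1-5, five animals per group; initial dose 20 mg/kg/day unless stated otherwise. Uterine horns examined on day 10; scored positive only when implantations totally absent in both horns.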

In assay [2] the test system is Rattus norvegicus. The assay can be described thus: Antifertility activity in pregnant female albino rat assessed as implantation in both uterine horns on day 10 of pregnancy at 20 mg/kg/day, po for 5 days. The assay is classed as functional, organism-based. An outline of the steps: as §1
The subject of assay [3] is Rattus norvegicus. The assay can be described thus: Estrogenic activity in immature female rat assessed as vaginal opening at 10 mg/kg, po bid for 3 days. The assay is classed as functional, organism-based. More on the design: dose 10 mg/kg. An outline of the steps:
(§2)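 Immature female rats, 25-30 g, scored for presence or absence of vaginal opening. Failure to induce opening was taken as complete absence of estrogenic activity.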

The test system of assay [4] is Rattus norvegicus. The assay can be described thus: Estrogenic activity in immature female rat assessed as diestrus smear with leukocytes at 10 mg/kg, po bid for 3 days. The assay is classed as functional, organism-based. Also on record: dose 10 mg/kg. The procedure, abridged:
(§3)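 Immature female rats, 25-30 g. Vaginal smear scored as + (leucocytes with epithelial cells), ++ (proestrus, nucleated or nucleated plus cornified cells) or +++ (estrus, cornified cells only). Estrone used as standard.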

The subject of assay [5] is Rattus norvegicus. The assay can be described thus: Estrogenic activity in immature female rat assessed as uterine weight on day 4 at 10 mg/kg, po bid for 3 days (reference value: 13.6 +/- 0.8 mg). It counts as functional.
The subject of assay [6] is Rattus norvegicus. The assay can be described thus: Estrogenic activity in immature female rat assessed as mixture of leukocytes,epithelial cells and estrus smear with cornified cells at 10 mg/kg, po bid for 3 days. It counts as functional, organism-based. More on the design: dose 10 mg/kg. An outline of the steps: as §3
Assay [7] relates to Rattus norvegicus. The experiment in a line: Estrogenic activity in immature female rat assessed as uterine weight on day 4 at 5 mg/kg, po bid for 3 days (reference value: 13.6 +/- 0.8 mg). The assay is classed as functional.
In assay [8] the test system is Rattus norvegicus. The assay can be described thus: Estrogenic activity in immature female rat assessed as vaginal opening at 5 mg/kg, po bid for 3 days. It counts as functional, organism-based. Also on record: dose 5 mg/kg. An outline of the steps:
as §2

Assay [9] has as its system Rattus norvegicus. The experiment in a line: Estrogenic activity in immature female rat assessed as mixture of leukocytes and epithelial cells at 10 mg/kg, po bid for 3 days. The assay is classed as functional, organism-based. Also on record: dose 10 mg/kg. The conditions noted are these: Epithelial cell. The procedure, abridged: as §3
The subject of assay [10] is Rattus norvegicus. The experiment in a line: Estrogenic activity in immature female rat assessed as diestrus smear with leukocytes and proestrus smear with nucleated and cornified cells at 5 mg/kg, po bid for 3 days. Also on record: dose 5 mg/kg. The assay is classed as functional, organism-based. An outline of the steps:
as §3

For assay [11], the system named is Rattus norvegicus. The experiment in a line: Estrogenic activity in immature female rat assessed as diestrus smear with leukocytes and mixture of leukocytes,epithelial cells at 10 mg/kg, po bid for 3 days. The assay is classed as functional, organism-based. More on the design: dose 10 mg/kg. An outline of the steps: as §3
Assay [12] relates to Rattus norvegicus. The experiment in a line: Estrogenic activity in immature female rat assessed as mixture of leukocytes, epithelial cells and proestrus smear with nucleated and cornified cells at 10 mg/kg, po bid for 3 days. It counts as functional, organism-based. More on the design: dose 10 mg/kg. The conditions noted are these: Epithelial cell. The procedure, abridged:
as §3

Take `COc1ccc(C2=C(c3ccccc3)C(C)(C)Oc3cc(OCCN4CCCC4)ccc32)cc1.Cl`: the ED100 in the assay with Rattus norvegicus [1] came out at 10 mg/kg.
On the same count and under the same terms, the same measure for `COc1ccc2c(c1)OC(C)(C)C(c1ccc(Cl)cc1)=C2c1ccc(OCCN2CCCC2)cc1.Cl`: 5 mg/kg.
In the case of `CCC1(CC)Oc2cc(OC)ccc2C(c2ccc(O)cc2)=C1c1ccccc1`, the result in the assay on Rattus norvegicus [2] was inactive. Besides, the outcome with Rattus norvegicus [3] and in the assay with Rattus norvegicus [4] was Active. Further, the Activity in the assay on Rattus norvegicus [5] stood at 39.2 mg.
For `CCC1(CC)Oc2cc(OC)ccc2[C@H](c2ccc(OCCN3CCCC3)cc2)[C@H]1c1ccccc1`, the result with Rattus norvegicus [6] and in the assay on Rattus norvegicus [3] was Active. In the assay with Rattus norvegicus [1], the ED100 is 5 mg/kg. In the assay with Rattus norvegicus [5], the Activity was 46.6 mg.
As to `COc1ccc2c(c1)OCC(c1ccccc1)=C2c1ccc(OCCN2CCCC2)cc1`, the result in the assay on Rattus norvegicus [3] and in the assay with Rattus norvegicus [4] was Active. The ED100 in the assay on Rattus norvegicus [1] worked out at 0.15 mg/kg. Further, the Activity in the assay on Rattus norvegicus [5] is 37.4 mg.
For the molecule `COc1ccc(C2=C(c3ccccc3)C(C)(C)Oc3cc(O)ccc32)cc1`, the outcome in the assay with Rattus norvegicus [2] was inactive.
In the case of `CC1(C)Oc2ccccc2C(c2ccc(OCCN3CCCC3)cc2)=C1c1ccccc1.Cl`, the ED100 with Rattus norvegicus [1] is 10 mg/kg.
With `COc1ccc2c(c1)OC[C@H](c1ccccc1)[C@@H]2c1ccc(OCCN2CCCC2)cc1` (relative stereo), the Activity in the assay on Rattus norvegicus [7] was 43.7 mg; in the assay with Rattus norvegicus [5], 50.6 mg. Further, the result with Rattus norvegicus [8], in the assay with Rattus norvegicus [9], with Rattus norvegicus [10] and with Rattus norvegicus [3] was Active. For the same molecule, the ED100 with Rattus norvegicus [1] was found to be 1 mg/kg.
Consider `CCN(CC)CCOc1ccc(C2=C(c3ccccc3)C(C)(C)Oc3cc(OC)ccc32)cc1.Cl`, for which the outcome with Rattus norvegicus [11] and in the assay on Rattus norvegicus [3] was Active. Besides, in the assay with Rattus norvegicus [1], the ED100 amounted to 10 mg/kg. Also, the Activity in the assay on Rattus norvegicus [5] came to 42 mg.
For the molecule `CCC1(CC)Oc2cc(OC)ccc2C(c2ccc(OCCN3CCCC3)cc2)=C1c1ccccc1.Cl`, the result in the assay with Rattus norvegicus [3] and in the assay with Rattus norvegicus [4] was Active. Also, the ED100 in the assay with Rattus norvegicus [1] is 10 mg/kg. The Activity in the assay with Rattus norvegicus [5] stood at 35.4 mg.
For `Cc1ccc2c(c1)[C@@H](c1ccccc1)[C@@H](c1ccccc1)CO2` (relative stereo), the result in the assay on Rattus norvegicus [2] was inactive.
The same measure, in the same setting: the same measure for `COc1ccc2c(c1)OC(C)(C)[C@H](c1ccccc1)[C@@H]2c1ccc(O)cc1` (relative stereo): “inactive”.
For `CCC1(CC)Oc2cc(OC)ccc2[C@@H](c2ccc(OCCN3CCCC3)cc2)[C@H]1c1ccccc1`, the outcome in the assay on Rattus norvegicus [2] was inactive. Moreover, in the assay on Rattus norvegicus [5], the Activity is recorded as 16.5 mg.
Consider `COc1ccc(C2=C(c3ccc(OC)cc3)C(C)(C)Oc3cc(OC)ccc32)cc1`, for which, in the assay with Rattus norvegicus [2], the result was inactive.
`COc1ccc2c(c1)OC(C)(C)C(c1ccccc1)=C2c1ccc(O)cc1`: in the assay with Rattus norvegicus [2], the result was inactive. For the same molecule, the outcome in the assay with Rattus norvegicus [12] and in the assay with Rattus norvegicus [3] was Active. The Activity with Rattus norvegicus [5] is listed as 49.2 mg.
As for `COc1ccc2c(c1)OC(C)(C)[C@@H](c1ccccc1)[C@H]2c1ccc(OCCN2CCCC2)cc1`, the outcome in the assay with Rattus norvegicus [2] was inactive. Also, the Activity in the assay on Rattus norvegicus [5] turned out to be 20.5 mg.
On to `COc1ccc2c(c1)OC(C)(C)C(c1ccccc1)=C2c1ccc(OCCN2CCCC2)cc1.Cl`, for which the ED100 with Rattus norvegicus [1] was 5 mg/kg.
`COc1ccc2c(c1)OC(C)(C)C(c1ccc(Cl)cc1)=C2c1ccc(O)cc1`: in the assay with Rattus norvegicus [2], the result was inactive.
On the same count and under the same terms, the same measure for `Cc1ccc2c(c1)[C@H](c1ccccc1)[C@@H](c1ccccc1)CO2` (relative stereo): “inactive”.
Take `COc1ccc2c(c1)OC[C@H](c1ccccc1)[C@H]2c1ccc(OCCN2CCCC2)cc1` (relative stereo): the result with Rattus norvegicus [11] and in the assay on Rattus norvegicus [3] was Active. Further, the ED100 in the assay with Rattus norvegicus [1] is 0.25 mg/kg. Further, the Activity with Rattus norvegicus [5] is listed as 48.3 mg.
For `CCC1(CC)Oc2cc(OC)ccc2[C@@H](c2ccc(O)cc2)[C@H]1c1ccccc1` (relative stereo), the outcome in the assay on Rattus norvegicus [2] was inactive. Moreover, the Activity in the assay on Rattus norvegicus [5] was 14.6 mg.
For the molecule `COc1ccc2c(c1)OC(C)(C)[C@@H](c1ccccc1)[C@@H]2c1ccc(OCCN2CCCC2)cc1` [LEVORMELOXIFENE], the outcome in the assay with Rattus norvegicus [6] and with Rattus norvegicus [3] was Active. For the same molecule, the ED100 in the assay on Rattus norvegicus [1] was determined as 0.25 mg/kg. In the assay on Rattus norvegicus [5], the Activity came to 48.3 mg.
Take `COc1ccc2c(c1)OC(C)(C)[C@H](c1ccccc1)[C@H]2c1ccc(O)cc1` (relative stereo): the result in the assay with Rattus norvegicus [2] was inactive.
Same read-out and setting: the same measure for `CC1(C)Oc2ccccc2C(c2ccc(O)cc2)=C1c1ccccc1`: “inactive”.
